Active and inactive are the calls of the source. The rule behind the calls is not given here.
How the values were obtained:
[1] = biological target: Lysosomal alpha-glucosidase (Rattus norvegicus, UniProt Q6P7A9); test: Inhibition of rat liver lysosome alpha-glucosidase assessed as p-nitrophenol release after 30 mins measured spectrometrically at 400 nm
[2] = biological target: T1, Beta-mannosidase (Rattus norvegicus) (UniProt Q4FZV0); test: Inhibition of rat epididymis beta-mannosidase assessed as p-nitrophenol release at 1000 uM after 30 mins by spectrophotometry
T1 sequence (whole entry): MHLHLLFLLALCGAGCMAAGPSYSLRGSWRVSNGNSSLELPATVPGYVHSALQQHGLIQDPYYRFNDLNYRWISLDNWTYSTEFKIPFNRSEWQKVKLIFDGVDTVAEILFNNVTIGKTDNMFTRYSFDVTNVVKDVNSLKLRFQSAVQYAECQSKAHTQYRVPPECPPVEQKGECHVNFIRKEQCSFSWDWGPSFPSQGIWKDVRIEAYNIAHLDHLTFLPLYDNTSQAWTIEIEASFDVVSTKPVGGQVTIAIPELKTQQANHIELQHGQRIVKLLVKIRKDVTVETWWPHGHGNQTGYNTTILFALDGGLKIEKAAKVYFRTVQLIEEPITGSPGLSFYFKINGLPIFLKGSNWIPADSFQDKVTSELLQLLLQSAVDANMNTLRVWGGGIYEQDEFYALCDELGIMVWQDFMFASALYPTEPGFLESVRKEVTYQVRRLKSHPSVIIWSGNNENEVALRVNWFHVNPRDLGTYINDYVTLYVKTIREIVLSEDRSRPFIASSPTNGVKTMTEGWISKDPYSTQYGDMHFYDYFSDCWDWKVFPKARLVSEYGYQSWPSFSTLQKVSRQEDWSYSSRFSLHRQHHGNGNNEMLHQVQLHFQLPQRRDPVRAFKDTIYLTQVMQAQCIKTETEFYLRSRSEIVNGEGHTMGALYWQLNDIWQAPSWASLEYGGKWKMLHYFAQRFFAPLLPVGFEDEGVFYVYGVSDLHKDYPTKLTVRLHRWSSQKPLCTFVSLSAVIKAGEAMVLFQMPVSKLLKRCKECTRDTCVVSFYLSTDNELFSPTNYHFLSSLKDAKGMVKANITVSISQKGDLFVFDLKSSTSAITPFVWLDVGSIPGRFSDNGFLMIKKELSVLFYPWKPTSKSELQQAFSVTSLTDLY
Method in brief: (§1)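 p-Nitrophenyl glycoside substrates: Penicillium decumbens α-L-rhamnosidase at pH 4.5, bovine epididymis α-L-fucosidase at pH 5.5, bovine liver β-galactosidase at pH 6.8. β-Mannosidase came from rat epididymal fluid purified from epididymis, with p-nitrophenyl-β-D-mannoside at pH 5.2. Enzyme, substrate and inhibitor were incubated 30 min at 37 °C. The reaction was stopped with 400 mM Na2CO3, and p-nitrophenol was read at 400 nm.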

[3] = biological target: T2, Tissue alpha-L-fucosidase (Bos taurus) (UniProt Q2KIM0); test: Inhibition of bovine epididymis alpha-L-fucosidase assessed as p-nitrophenol release at 1000 uM after 30 mins by spectrophotometry
T2 sequence (whole entry): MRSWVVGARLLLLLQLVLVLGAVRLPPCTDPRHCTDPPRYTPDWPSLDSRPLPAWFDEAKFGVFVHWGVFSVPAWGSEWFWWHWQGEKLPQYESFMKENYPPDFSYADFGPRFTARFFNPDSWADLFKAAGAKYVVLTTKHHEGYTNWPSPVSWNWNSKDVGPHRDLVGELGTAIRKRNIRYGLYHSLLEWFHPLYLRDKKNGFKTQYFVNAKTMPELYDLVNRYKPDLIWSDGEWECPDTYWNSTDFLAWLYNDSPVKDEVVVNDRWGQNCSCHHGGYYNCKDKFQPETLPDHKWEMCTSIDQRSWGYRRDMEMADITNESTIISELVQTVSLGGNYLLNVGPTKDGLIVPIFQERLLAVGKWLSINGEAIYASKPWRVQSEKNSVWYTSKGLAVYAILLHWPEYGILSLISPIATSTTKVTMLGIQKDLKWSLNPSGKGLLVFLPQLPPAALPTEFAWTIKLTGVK
Method in brief: as §1

[4] = Inhibition of Penicillium decumbens alpha-L-rhamnosidase assessed as p-nitrophenol release after 30 mins by spectrophotometry
Method in brief: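 Penicillium decumbens enzyme assayed at pH 4.5 with the appropriate p-nitrophenyl glycoside. Substrate, diluted enzyme and inhibitor were incubated 30 min at 37 °C, then stopped with 400 mM Na2CO3. Released p-nitrophenol was read at 400 nm.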

[5] = biological target: Oligo-1,6-glucosidase IMA1 (Saccharomyces cerevisiae S288c) (UniProt P53051); test: Inhibition of yeast alpha-glucosidase assessed as p-nitrophenol release at 1000 uM after 30 mins measured spectrometrically at 400 nm
Chain of Oligo-1,6-glucosidase IMA1 (Saccharomyces cerevisiae S288c) (P53051 whole entry): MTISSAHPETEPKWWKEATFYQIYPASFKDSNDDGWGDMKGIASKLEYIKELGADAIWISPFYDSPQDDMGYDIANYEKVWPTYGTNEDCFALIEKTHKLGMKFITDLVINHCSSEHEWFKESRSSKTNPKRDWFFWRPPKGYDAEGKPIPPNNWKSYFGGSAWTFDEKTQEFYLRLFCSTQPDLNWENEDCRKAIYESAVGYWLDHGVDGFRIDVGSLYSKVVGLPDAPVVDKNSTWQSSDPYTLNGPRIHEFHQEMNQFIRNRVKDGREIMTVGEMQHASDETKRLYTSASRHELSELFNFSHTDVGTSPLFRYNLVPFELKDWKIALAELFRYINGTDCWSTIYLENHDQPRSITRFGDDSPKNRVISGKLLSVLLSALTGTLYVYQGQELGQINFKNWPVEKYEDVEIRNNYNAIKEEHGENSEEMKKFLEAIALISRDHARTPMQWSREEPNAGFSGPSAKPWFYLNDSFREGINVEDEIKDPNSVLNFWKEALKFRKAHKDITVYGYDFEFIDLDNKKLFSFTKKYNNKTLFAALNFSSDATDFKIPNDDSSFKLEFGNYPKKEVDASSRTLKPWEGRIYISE

Beta-galactosidase = biological target: T3, Beta-galactosidase (Bos taurus, UniProt Q58D55); test: Inhibition of bovine liver beta-galactosidase assessed as p-nitrophenol release after 30 mins by spectrophotometry
T3 sequence (Q58D55 whole entry): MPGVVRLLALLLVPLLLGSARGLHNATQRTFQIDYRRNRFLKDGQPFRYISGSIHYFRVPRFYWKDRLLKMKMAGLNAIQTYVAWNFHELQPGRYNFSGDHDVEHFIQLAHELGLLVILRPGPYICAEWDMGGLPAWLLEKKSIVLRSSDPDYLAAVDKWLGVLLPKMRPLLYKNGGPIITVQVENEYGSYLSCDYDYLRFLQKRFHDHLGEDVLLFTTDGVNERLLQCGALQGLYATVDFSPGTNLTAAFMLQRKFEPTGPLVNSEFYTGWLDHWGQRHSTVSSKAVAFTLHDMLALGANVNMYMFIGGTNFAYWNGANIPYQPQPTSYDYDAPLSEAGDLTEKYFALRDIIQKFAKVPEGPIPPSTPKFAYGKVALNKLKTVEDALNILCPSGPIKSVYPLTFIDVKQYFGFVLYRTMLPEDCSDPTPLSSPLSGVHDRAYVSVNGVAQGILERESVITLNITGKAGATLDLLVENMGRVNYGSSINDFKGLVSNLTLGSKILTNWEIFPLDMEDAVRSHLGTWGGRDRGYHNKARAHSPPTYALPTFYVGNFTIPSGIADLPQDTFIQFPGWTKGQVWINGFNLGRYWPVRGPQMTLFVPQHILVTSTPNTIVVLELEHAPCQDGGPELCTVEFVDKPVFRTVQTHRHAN
Method in brief: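 Bovine liver enzyme at pH 6.8 with the appropriate p-nitrophenyl glycoside. Incubated with inhibitor 30 min at 37 °C, quenched with 400 mM Na2CO3, and released p-nitrophenol read at 400 nm.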

[6] = Inhibition of rice alpha-glucosidase assessed as D-glucose release after 10 mins by Glucose B-test; parameters: species or system Oryza sativa
Method in brief: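 Rice enzyme with maltose as substrate at the enzyme's optimum pH. Incubation with inhibitor ran 10 min at 37 °C. Released D-glucose determined colorimetrically with a glucose test kit.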

[7] = Inhibition of rat intestinal amyloglucosidase
[8] = biological target: T4, Tissue alpha-L-fucosidase (Bos taurus, UniProt Q2KIM0); test: Inhibition of bovine epididymis alpha-L-fucosidase assessed as p-nitrophenol release after 30 mins by spectrophotometry
T4 sequence (Q2KIM0 whole entry): T2 sequence (whole entry)
Method in brief: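 Enzyme from bovine epididymis, run at pH 5.5 with the appropriate p-nitrophenyl glycoside substrate. Enzyme, substrate and inhibitor incubated together 30 min at 37 °C. Reaction stopped by adding 400 mM Na2CO3; p-nitrophenol measured spectrometrically at 400 nm.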

[9] = biological target: T5, Beta-galactosidase (Bos taurus) (UniProt Q58D55); test: Inhibition of bovine liver beta-galactosidase assessed as p-nitrophenol release at 1000 uM after 30 mins by spectrophotometry
T5 sequence (whole entry): T3 sequence (Q58D55 whole entry)
Method in brief: as §1

[10] = biological target: Lysosomal alpha-glucosidase (Rattus norvegicus) (UniProt Q6P7A9); test: Inhibition of rat liver lysosome alpha-glucosidase assessed as D-glucose release at 1000 uM after 30 mins by Glucose B-test
Chain of Lysosomal alpha-glucosidase (Rattus norvegicus) (Q6P7A9 whole entry): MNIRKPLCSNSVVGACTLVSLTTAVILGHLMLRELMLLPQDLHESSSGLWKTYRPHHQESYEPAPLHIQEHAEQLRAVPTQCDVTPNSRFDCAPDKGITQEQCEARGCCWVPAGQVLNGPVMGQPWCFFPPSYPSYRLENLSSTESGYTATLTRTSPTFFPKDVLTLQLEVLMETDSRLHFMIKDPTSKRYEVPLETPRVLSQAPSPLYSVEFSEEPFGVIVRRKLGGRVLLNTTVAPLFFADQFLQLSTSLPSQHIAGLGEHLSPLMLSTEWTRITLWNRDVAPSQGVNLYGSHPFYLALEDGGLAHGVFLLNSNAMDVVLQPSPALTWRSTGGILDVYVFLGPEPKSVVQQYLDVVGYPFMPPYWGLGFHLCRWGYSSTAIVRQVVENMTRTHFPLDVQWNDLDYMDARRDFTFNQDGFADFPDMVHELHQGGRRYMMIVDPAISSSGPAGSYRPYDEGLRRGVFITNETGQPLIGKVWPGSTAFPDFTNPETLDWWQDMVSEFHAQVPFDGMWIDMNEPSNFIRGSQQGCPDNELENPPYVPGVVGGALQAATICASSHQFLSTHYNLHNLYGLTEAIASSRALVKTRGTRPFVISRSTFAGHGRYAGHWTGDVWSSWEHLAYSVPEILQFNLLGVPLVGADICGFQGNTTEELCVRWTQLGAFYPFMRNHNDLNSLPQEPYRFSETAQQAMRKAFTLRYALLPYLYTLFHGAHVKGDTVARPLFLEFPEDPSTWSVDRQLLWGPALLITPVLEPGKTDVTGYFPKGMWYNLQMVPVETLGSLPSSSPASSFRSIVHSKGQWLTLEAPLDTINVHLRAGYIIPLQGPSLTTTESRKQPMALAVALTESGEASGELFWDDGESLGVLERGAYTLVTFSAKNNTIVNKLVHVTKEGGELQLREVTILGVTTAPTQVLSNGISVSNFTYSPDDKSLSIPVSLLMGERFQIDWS

[11] = biological target: Lysosomal alpha-glucosidase (Rattus norvegicus) (UniProt Q6P7A9); test: Inhibition of rat intestinal maltase assessed as D-glucose release at 1000 uM after 30 mins by Glucose B-test
Method in brief: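 Brush border membranes from rat small intestine served as the enzyme source, with maltose substrate at pH 5.8. Incubation with inhibitor was 30 min at 37 °C. Released D-glucose was measured colorimetrically by Glucose B-test.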

[12] = biological target: Oligo-1,6-glucosidase IMA1 (Saccharomyces cerevisiae S288c) (UniProt P53051); test: Inhibition of yeast alpha-glucosidase assessed as D-glucose release at 1000 uM after 30 mins by Glucose B-test
Penicillium decumbens = test: Inhibition of Penicillium decumbens alpha-L-rhamnosidase assessed as p-nitrophenol release at 1000 uM by spectrophotometry
Method in brief: as §1

Oryza sativa = test: Inhibition of rice alpha-glucosidase assessed as D-glucose release at 1000 uM after 10 mins by Glucose B-test
Method in brief: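 Rice α-glucosidase was assayed with maltose as substrate at the enzyme's optimum pH. Incubation with inhibitor was 10 min at 37 °C. Released D-glucose was determined colorimetrically by Glucose B-test.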

[13] = biological target: Lactase/phlorizin hydrolase (Rattus norvegicus, UniProt Q02401); test: Inhibition of rat intestinal lactase assessed as p-nitrophenol release after 30 mins by spectrophotometry
Chain of Lactase/phlorizin hydrolase (Q02401 868-1928 limits assumed): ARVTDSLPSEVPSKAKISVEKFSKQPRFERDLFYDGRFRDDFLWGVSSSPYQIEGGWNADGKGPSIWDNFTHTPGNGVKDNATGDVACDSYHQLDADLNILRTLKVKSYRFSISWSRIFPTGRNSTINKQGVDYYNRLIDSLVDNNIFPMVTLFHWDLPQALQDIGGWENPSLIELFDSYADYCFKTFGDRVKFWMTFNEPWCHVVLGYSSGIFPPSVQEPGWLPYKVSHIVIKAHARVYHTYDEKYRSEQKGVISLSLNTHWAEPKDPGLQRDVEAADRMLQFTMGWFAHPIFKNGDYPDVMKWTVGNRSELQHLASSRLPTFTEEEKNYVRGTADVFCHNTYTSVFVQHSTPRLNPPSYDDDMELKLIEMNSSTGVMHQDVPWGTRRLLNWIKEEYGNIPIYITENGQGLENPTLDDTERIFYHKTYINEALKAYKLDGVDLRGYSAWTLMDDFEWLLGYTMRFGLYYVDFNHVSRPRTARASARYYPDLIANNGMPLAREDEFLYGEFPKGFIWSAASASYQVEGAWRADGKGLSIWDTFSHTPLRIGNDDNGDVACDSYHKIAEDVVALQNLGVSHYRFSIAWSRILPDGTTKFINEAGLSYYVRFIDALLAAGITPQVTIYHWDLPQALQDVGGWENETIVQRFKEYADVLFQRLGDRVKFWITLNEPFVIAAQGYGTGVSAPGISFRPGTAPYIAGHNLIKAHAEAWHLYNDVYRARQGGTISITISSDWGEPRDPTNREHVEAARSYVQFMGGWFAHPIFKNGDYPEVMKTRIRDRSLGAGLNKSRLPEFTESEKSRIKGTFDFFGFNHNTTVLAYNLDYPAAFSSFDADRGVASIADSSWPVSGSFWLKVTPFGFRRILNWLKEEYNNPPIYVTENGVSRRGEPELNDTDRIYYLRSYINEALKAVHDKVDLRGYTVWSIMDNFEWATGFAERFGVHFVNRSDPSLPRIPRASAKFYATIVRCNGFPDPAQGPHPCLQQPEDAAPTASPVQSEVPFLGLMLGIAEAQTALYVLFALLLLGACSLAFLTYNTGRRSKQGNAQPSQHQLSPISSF

Chain of Lysosomal alpha-glucosidase (Q6P7A9 whole entry): as the sequence (Q6P7A9 whole entry) above

Row | IC50 [1] [µM] | inhibition [2] [%] | inhibition [3] [%] | IC50 [4] [µM] | inhibition [5] [%] | IC50 (Beta-galactosidase) [µM] | IC50 [6] [µM] | SMILES | IC50 [7] [µM] | IC50 [8] [µM] | Activity [9] | Activity [10] | Activity [11] | Activity [3] | Activity [12] | Activity (Penicillium decumbens) | Activity (Oryza sativa) | IC50 [13] [µM]
1 | 19 | < 50 | < 50 | 94 | < 50 | 260 | 8 | C[C@H]1N[C@H](CO)[C@@H](O)[C@H](O)[C@H]1O | – | – | – | – | – | – | – | – | – | –
2 | – | – | – | – | – | – | – | C[C@@H]1C[C@H](O)[C@@H]2[C@@H](O)[C@H](O)[C@@H](CO)N21 (relative stereo) [HYACINTHACINE B4] | 89 | 23 | inactive | inactive | inactive | inactive | inactive | inactive | inactive | –
3 | – | – | – | – | – | – | – | C[C@@H]1C[C@@H](O)[C@@H]2[C@H](O)[C@H](O)[C@@H](CO)N21 [HYACINTHACINE B3] | 51 | – | inactive | inactive | inactive | inactive | inactive | inactive | inactive | 18

From ChEMBL document CHEMBL1137816, “New polyhydroxylated pyrrolidine, piperidine, and pyrrolizidine alkaloids from Scilla sibirica” (J Nat Prod, 2002)
